Reference: PMC2175342 (Nucleic Acids Research, 2007)
Read-outs that look alike come from different tables or passages of the source.

Key:
HeLa cell telomerase [1] = biological target: T1, HeLa cell telomerase (Homo sapiens, UniProt O14746); test: Semi-quantitative telomerase assay based on the 'stretch PCR' method; type: biochemical; conditions: for Km: natural dNTP substrate, Lineweaver–Burk plot analyses
HeLa cell telomerase [2] = biological target: T1, HeLa cell telomerase; conditions: cited from earlier work
[3] = tested on: telomerase from human leukemia cells and HeLa cells; conditions: cited from earlier work
[4] = tested on: immortalized human B- and T-cell lines; conditions: cited from earlier work
cherry salmon telomerase = test: Primer extension assay; type: biochemical; conditions: 18-mer (TTAGGG)3 primer, 5 or 20 µM analog
Method in brief: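 Telomerase was partially purified from immature cherry salmon testis (DEAE-cellulose, 70% ammonium sulfate, dialysis). It extended 2 µM (TTAGGG)3 in Tris–HOAc pH 8.5, KOAc, 1 mM MgCl2, 1 mM DTT and 5 µM [α-32P]dTTP. Either 200 µM dATP with 0/5 µM dGTP plus 0/5/20 µM dGTP-analog, or 200 µM dGTP with 0/5 µM dATP plus 0/5/20 µM dATP-analog. Run 1 h at 25°C, then RNase A/proteinase K, 20% PAGE–7 M urea, phosphorimaging.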

T1 sequence (O14746 whole entry): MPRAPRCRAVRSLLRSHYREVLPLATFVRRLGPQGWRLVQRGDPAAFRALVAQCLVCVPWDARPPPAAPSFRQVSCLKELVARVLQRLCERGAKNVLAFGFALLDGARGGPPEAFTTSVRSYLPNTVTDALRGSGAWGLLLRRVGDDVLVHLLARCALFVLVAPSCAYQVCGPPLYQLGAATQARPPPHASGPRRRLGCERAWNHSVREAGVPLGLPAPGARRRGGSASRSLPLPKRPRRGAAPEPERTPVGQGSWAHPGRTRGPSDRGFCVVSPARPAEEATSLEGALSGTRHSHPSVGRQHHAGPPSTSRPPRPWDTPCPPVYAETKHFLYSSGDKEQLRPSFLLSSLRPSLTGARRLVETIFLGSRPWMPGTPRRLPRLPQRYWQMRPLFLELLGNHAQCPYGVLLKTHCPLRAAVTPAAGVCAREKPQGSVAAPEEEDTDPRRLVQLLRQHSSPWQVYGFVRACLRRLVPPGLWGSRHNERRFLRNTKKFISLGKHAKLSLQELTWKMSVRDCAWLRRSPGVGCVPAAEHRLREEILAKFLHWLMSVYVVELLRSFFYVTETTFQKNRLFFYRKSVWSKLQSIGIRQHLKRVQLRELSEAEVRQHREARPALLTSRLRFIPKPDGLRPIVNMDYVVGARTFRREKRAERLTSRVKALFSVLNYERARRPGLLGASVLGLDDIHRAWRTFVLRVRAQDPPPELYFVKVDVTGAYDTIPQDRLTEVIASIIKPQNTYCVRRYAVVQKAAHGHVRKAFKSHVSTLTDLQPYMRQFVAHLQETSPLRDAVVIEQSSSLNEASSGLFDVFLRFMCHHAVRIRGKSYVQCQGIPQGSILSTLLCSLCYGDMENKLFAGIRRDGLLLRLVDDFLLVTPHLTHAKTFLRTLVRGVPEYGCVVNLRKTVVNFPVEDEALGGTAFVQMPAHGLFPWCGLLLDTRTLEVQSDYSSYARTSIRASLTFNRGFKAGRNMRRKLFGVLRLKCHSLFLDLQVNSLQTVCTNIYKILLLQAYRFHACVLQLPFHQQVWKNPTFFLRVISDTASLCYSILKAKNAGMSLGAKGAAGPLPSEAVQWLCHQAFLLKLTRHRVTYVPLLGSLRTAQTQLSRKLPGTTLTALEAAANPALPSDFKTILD
T1 sequence (O60832 whole entry partner): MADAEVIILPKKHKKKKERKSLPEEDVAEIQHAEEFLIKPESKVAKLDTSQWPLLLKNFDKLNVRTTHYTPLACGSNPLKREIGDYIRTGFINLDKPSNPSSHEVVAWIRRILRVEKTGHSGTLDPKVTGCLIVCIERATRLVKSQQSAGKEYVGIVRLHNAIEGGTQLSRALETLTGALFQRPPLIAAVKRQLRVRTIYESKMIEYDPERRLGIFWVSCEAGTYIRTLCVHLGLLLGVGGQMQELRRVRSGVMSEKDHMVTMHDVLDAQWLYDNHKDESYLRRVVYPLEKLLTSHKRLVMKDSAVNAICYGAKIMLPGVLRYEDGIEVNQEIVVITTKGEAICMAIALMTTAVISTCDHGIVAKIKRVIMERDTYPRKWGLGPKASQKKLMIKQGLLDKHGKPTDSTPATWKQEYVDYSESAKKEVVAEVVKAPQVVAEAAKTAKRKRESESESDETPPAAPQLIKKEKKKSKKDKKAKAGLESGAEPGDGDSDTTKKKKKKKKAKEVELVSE
T1 sequence (Q9NX24 whole entry partner): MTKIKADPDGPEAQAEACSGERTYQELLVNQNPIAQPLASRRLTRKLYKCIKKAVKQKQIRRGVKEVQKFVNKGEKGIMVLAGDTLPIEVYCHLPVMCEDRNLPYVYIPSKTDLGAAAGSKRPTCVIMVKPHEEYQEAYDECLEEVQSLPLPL
T1 sequence (Q9NPE3 whole entry partner): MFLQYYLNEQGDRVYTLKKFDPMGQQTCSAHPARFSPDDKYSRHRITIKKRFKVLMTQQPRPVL
T1 sequence (Q9NY12 whole entry partner): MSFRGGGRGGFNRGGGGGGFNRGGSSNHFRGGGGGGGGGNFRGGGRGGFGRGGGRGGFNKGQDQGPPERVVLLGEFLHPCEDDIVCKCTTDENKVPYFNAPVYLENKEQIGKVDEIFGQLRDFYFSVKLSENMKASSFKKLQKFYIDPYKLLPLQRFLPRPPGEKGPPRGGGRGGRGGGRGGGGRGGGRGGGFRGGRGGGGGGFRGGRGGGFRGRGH
T1 sequence (Q9BUR4 whole entry partner): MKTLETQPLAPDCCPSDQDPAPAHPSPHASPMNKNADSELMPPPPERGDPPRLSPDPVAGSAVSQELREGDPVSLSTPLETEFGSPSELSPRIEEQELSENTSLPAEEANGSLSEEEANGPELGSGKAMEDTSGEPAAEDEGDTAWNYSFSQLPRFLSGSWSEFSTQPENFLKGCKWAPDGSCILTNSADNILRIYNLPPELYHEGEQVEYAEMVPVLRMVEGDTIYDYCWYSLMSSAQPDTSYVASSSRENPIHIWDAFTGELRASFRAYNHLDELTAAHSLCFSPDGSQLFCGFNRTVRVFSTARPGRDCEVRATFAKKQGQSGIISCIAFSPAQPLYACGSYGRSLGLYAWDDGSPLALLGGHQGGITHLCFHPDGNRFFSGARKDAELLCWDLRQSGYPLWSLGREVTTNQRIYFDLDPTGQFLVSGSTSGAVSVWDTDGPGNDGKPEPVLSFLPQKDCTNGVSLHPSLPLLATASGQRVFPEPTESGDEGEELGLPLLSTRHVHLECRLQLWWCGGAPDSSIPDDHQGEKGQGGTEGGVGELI

Cc1cn([C@H]2C[C@H](N=[N+]=[N-])[C@@H](COP(=O)(O)OP(=O)(O)OP(=O)(O)O)O2)c(=O)[nH]c1=O [AZTTP, 3′-Azido-3′-deoxythymidine 5′-triphosphate]
Ki (HeLa cell telomerase [1]): 15 µM
inhibitory effects on human telomerase (HeLa cell telomerase [1]; Figure 2B): weak
inhibition mode (HeLa cell telomerase [1]; Lineweaver–Burk plots, versus the corresponding dNTP): nearly competitive

Nc1nc2c(ncn2[C@@H]2O[C@H](COP(=O)(O)OP(=O)(O)OP(=O)(O)O)[C@@H](O)[C@@H]2O)c(=O)[nH]1 [araGTP, 9-β-D-Arabinofuranosylguanine 5′-triphosphate]
Ki (HeLa cell telomerase [2]): 1.2 µM

Nc1ncnc2c1ncn2[C@H]1C[C@H](O)[C@@H](COP(=O)(O)OP(=O)(O)OP(=O)(O)O)O1 [dATP]
Km (HeLa cell telomerase [1]): 0.97 ± 0.31 µM

Nc1nc2c(ncn2[C@H]2C[C@H](O)[C@@H](COP(=O)(O)OP(=O)(O)OP(=O)(O)O)O2)c(=O)[nH]1 [dGTP]
Km (HeLa cell telomerase [1]): 8.2 ± 2.1 µM
Km [3]: 8 to 12 µM

Cc1cn([C@H]2C[C@H](O)[C@@H](COP(=O)(O)OP(=O)(O)OP(=O)(O)O)O2)c(=O)[nH]c1=O [dTTP]
Km (HeLa cell telomerase [1]): 7.9 ± 1.8 µM
Km [3]: 8 to 12 µM

Nc1nc2c(ncn2[C@H]2CC[C@@H](CO)O2)c(=O)[nH]1 [ddG, 2′,3′-dideoxyguanosine]
telomere DNA shortening ([4]; 10 µM, long-term treatment): reproducible progressive telomere DNA shortening
effects on cell population doubling rates or morphology [4]: did not have observable effects

Nc1nc2c(ncn2[C@H]2CC[C@@H](COP(=O)(O)OP(=O)(O)OP(=O)(O)O)O2)c(=O)[nH]1 [ddGTP]
primer extension product with analog instead of dGTP or dATP (cherry salmon telomerase): distinct 22-mer product
Ki (HeLa cell telomerase [2]): 0.65 µM
